Experimental data: ChEMBL document CHEMBL6092210, “Synthesis, in vitro and in vivo biological evaluation of novel dual compounds targeting both acetylcholinesterase and serotonergic 5-HT4 receptors with potential interest in the treatment of Alzheimer's disease” (Eur J Med Chem, 2024)

Tests used:
[1] = Half life in C57BL6 mouse at 0.3 to 3 mg/kg, iv; type: ADME, organism-based; conditions: in vivo, dose 0.3-3 mg/kg
Summary of the method: (§1)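 Single iv dose of 0.3, 1 or 3 mg/kg in 0.9 % saline, three animals per dose (C57Bl6 mice, Wistar rats). Terminal cardiac-puncture blood under isoflurane at six time points. Plasma protein-precipitated and assayed by UHPLC–MS/MS (LLOQ 1 ng/mL). Parameters from non-compartmental analysis.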

[2] = Drug metabolism in mouse liver microsome measured at 40 mins by UPLC/QE-orbitrap-MS method; type: ADME; conditions: microsomes
Summary of the method: (§2)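 Test compound as fumarate salt incubated with human, dog, mouse or rat liver microsomes over 0–60 min. Parent remaining measured by UPLC/QE-orbitrap-MS as relative LC/MS peak area (% of 0 min), n = 1.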

[3] = Drug metabolism in mouse liver microsome measured at 60 mins by UPLC/QE-orbitrap-MS method; type: ADME; conditions: microsomes, 1 h; summary of the method: as §2
[4] = biological target: T1, Cytochrome P450 3A4 (Homo sapiens, UniProt P08684); experiment: Inhibition of CYP3A4 in human liver microsomes using Testosterone as substrate; type: ADME, Microsome
T1 sequence (P08684 whole entry): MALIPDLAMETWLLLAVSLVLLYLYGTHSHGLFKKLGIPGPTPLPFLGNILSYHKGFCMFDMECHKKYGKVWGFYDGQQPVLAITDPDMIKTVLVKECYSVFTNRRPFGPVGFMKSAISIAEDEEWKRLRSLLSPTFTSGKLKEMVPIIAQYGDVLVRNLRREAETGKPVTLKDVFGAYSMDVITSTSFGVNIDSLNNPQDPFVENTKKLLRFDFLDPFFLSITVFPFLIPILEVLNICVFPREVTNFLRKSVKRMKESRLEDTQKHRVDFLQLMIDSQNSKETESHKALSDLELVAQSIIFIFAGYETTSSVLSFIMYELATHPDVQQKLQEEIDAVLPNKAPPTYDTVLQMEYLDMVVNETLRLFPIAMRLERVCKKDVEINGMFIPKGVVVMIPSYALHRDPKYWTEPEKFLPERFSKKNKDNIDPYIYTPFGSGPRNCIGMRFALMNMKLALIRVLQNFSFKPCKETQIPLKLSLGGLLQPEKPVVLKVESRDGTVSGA
Summary of the method: (§3)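 Human liver microsomes with a cocktail of CYP-specific probe substrates; metabolite formation monitored for each probe reaction. Test compound (fumarate) at 0.01, 0.1, 1, 10 and 100 μM. Control inhibitors run at a single concentration for each probe reaction. IC50 estimated.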

[5] = Volume of distribution in C57BL6 mouse at 0.3 to 3 mg/kg, iv; type: ADME, organism-based; conditions: in vivo, dose 0.3-3 mg/kg
Summary of the method: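 Pharmacokinetics in C57Bl6 mice given the compound iv at 0.3, 1 or 3 mg/kg in 0.9 % saline (10 mL/kg), three animals per dose. Terminal cardiac blood taken under isoflurane at six time points. Plasma analyzed by UHPLC–MS/MS (LLOQ 1 ng/mL). Parameters derived by non-compartmental analysis.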

[6] = biological target: T1, Cytochrome P450 3A4; experiment: Inhibition of CYP3A4 in human liver microsomes using Midazolam as substrate; type: ADME, Microsome; summary of the method: as §3
[7] = biological target: T2, Cytochrome P450 2B6 (Homo sapiens, UniProt P20813); experiment: Inhibition of CYP2B6 in human liver microsomes using bupropion as substrate; type: ADME, Microsome; summary of the method: as §3
T2 sequence (P20813 whole entry): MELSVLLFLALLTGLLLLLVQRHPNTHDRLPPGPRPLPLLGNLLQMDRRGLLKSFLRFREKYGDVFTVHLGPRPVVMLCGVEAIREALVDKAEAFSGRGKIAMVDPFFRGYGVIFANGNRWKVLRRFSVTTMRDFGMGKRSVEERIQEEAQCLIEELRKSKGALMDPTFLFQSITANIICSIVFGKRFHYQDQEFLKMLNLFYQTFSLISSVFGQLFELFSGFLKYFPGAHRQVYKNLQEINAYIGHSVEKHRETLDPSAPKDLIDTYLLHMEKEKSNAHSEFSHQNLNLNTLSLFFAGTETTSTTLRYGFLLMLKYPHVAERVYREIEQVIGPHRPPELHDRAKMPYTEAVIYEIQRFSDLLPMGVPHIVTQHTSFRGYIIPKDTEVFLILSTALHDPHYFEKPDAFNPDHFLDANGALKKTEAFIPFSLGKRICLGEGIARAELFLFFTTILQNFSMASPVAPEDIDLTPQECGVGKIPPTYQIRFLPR

[8] = Drug metabolism in human liver microsome measured at 40 mins by UPLC/QE-orbitrap-MS method; type: ADME; conditions: microsomes; summary of the method: as §2
[9] = MRT in C57BL6 mouse at 0.3 to 3 mg/kg, iv; type: ADME, organism-based; conditions: in vivo, dose 0.3-3 mg/kg; summary of the method: as §1
[10] = Drug metabolism in human liver microsome measured at 20 mins by UPLC/QE-orbitrap-MS method; type: ADME; conditions: microsomes; summary of the method: as §2
[11] = Toxicity in C57BL/6 mouse assessed as spontaneous locomotor activity at 10 mg/kg, ip incubated for 30 mins; type: organism-based; conditions: in vivo, 0.5 h
[12] = MRT in Wistar rat at 0.3 to 3 mg/kg, iv; type: ADME, organism-based; conditions: in vivo, dose 0.3-3 mg/kg; summary of the method: as §1
[13] = Drug metabolism in dog liver microsome measured at 40 mins by UPLC/QE-orbitrap-MS method; type: ADME, Canis lupus familiaris; conditions: microsomes; summary of the method: as §2
[14] = Clearance in C57BL6 mouse at 0.3 to 3 mg/kg, iv; type: ADME, organism-based; conditions: in vivo, dose 0.3-3 mg/kg; summary of the method: as §1
[15] = biological target: Cytochrome P450 2D6 (Homo sapiens, UniProt P10635); experiment: Inhibition of CYP2D6 in human liver microsomes using dextromethorphan as substrate; type: ADME, Microsome; summary of the method: as §3
Sequence of Cytochrome P450 2D6 (P10635 whole entry): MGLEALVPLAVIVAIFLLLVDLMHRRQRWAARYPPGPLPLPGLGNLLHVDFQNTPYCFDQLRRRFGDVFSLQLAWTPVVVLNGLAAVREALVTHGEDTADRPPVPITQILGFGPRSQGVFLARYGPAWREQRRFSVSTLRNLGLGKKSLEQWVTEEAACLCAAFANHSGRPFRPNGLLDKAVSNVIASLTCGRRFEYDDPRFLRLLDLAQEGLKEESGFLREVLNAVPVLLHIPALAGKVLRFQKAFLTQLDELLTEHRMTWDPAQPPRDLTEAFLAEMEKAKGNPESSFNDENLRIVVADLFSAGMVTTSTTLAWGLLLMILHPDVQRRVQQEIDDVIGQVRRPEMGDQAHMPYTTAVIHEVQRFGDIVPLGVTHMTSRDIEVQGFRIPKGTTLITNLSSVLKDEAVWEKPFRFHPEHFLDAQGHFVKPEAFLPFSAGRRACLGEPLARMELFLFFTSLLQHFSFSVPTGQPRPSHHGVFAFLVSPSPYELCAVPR

[16] = biological target: Cytochrome P450 2C19 (Homo sapiens, UniProt P33261); experiment: Inhibition of CYP2C19 in human liver microsomes using omeprazole as substrate; type: ADME, Microsome; summary of the method: as §3
Sequence of Cytochrome P450 2C19 (P33261 whole entry): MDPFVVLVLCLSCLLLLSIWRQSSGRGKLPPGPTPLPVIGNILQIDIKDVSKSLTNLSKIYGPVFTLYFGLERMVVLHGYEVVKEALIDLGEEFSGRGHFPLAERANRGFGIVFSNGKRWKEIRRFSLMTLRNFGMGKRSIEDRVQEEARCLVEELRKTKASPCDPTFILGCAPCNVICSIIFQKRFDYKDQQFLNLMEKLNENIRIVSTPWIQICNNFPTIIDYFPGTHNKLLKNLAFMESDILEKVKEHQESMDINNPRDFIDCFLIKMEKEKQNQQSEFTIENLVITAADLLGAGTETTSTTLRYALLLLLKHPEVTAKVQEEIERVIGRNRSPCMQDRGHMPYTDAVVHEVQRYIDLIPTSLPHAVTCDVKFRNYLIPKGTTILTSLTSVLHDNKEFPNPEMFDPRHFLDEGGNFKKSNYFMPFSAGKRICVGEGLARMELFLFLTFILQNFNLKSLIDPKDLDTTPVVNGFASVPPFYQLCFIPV

[17] = Toxicity in C57BL/6 mouse assessed as reversal of scopolamine-induced spontaneous alternation deficit at 3 mg/kg, sc incubated for 30 mins; type: organism-based; conditions: in vivo, 0.5 h
[18] = Toxicity in C57BL/6 mouse assessed as memory impairment at 0.3 mg/kg, ip incubated for 30 mins by novel object recognition test; type: organism-based; conditions: in vivo, 0.5 h
[19] = Drug metabolism in rat liver microsome measured at 20 mins by UPLC/QE-orbitrap-MS method; type: ADME; conditions: microsomes; summary of the method: as §2
[20] = Drug metabolism in dog liver microsome measured at 60 mins by UPLC/QE-orbitrap-MS method; type: ADME, Canis lupus familiaris; conditions: microsomes, 1 h; summary of the method: as §2
[21] = Drug metabolism in rat liver microsome measured at 60 mins by UPLC/QE-orbitrap-MS method; type: ADME; conditions: microsomes, 1 h; summary of the method: as §2
[22] = Drug metabolism in mouse liver microsome measured at 20 mins by UPLC/QE-orbitrap-MS method; type: ADME; conditions: microsomes; summary of the method: as §2
[23] = biological target: T3, Cytochrome P450 2C8 (Homo sapiens, UniProt P10632); experiment: Inhibition of CYP2C8 in human liver microsomes using repaglinide as substrate; type: ADME, Microsome; summary of the method: as §3
T3 sequence (P10632 whole entry): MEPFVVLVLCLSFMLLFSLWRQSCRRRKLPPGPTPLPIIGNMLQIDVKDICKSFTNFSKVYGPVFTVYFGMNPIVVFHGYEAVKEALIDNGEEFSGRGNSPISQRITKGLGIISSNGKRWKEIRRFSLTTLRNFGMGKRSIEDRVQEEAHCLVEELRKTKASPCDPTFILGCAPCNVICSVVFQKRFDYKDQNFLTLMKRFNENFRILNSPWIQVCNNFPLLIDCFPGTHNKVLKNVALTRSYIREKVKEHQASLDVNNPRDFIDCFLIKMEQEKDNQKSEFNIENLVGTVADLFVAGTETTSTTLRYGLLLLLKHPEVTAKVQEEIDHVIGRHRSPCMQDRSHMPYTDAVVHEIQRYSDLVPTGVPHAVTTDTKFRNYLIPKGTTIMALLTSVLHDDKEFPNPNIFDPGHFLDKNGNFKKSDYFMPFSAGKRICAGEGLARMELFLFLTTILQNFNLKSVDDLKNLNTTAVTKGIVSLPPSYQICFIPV

[24] = biological target: T1, Cytochrome P450 3A4; experiment: Inhibition of CYP3A4 in human liver microsomes using Omeprazole as substrate; type: ADME, Microsome; summary of the method: as §3
[25] = Drug metabolism in human liver microsome measured at 60 mins by UPLC/QE-orbitrap-MS method; type: ADME; conditions: microsomes, 1 h; summary of the method: as §2
[26] = biological target: 5-hydroxytryptamine receptor 4 (Homo sapiens, UniProt Q13639); experiment: Binding affinity to human recombinant 5HT4 receptor assessed as inhibition constant incubated for 60 mins
Sequence of 5-hydroxytryptamine receptor 4 (Q13639 whole entry): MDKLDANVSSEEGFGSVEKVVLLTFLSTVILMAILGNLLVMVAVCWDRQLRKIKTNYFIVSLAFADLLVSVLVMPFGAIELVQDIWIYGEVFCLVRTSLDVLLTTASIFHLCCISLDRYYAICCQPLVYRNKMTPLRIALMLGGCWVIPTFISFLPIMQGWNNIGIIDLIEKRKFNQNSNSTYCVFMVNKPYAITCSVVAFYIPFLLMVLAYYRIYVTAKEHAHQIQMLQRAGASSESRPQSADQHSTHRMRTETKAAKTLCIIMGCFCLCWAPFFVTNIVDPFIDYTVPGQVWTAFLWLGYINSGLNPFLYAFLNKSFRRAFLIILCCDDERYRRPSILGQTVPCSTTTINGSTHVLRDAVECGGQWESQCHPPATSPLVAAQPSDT

[27] = Drug metabolism in rat liver microsome measured at 40 mins by UPLC/QE-orbitrap-MS method; type: ADME; conditions: microsomes; summary of the method: as §2
[28] = Half life in Wistar rat at 0.3 to 3 mg/kg, iv; type: ADME, organism-based; conditions: in vivo, dose 0.3-3 mg/kg; summary of the method: as §1

SMILES: COc1cc(N)c(F)cc1C(=O)CCC1CCN(CC2CCCCC2)CC1.O=C(O)/C=C/C(=O)O
- half-life [1]: 47.8 min
- Drug metabolism [2]: 25%
- Drug metabolism [3]: 17%
- IC50 [4]: 8 µM
- Vd [5]: 3.6 L/kg
- IC50 [6]: 23.1 µM
- IC50 [7]: 95.7 µM
- Drug metabolism [8]: 63%
- MRT [9]: 69 min
- Drug metabolism [10]: 78%
- Activity [11]: Non-toxic
- MRT [12]: 69 min
- Drug metabolism [13]: 40%
- clearance [14]: 35.5 mL/min/kg
- IC50 [15]: 0.6 µM
- IC50 [16]: 7.2 µM
- Activity [17]: Non-toxic
- Activity [18]: Non-toxic
- Drug metabolism [19]: 10%
- Drug metabolism [20]: 29%
- Drug metabolism [21]: 6%
- Drug metabolism [22]: 44%
- IC50 [23]: > 100 µM
- IC50 [24]: 5.4 µM
- Drug metabolism [25]: 59%
- Ki [26]: 0.0163 µM
- Drug metabolism [27]: 6%
- half-life [28]: 46.1 min
